Source: ChEMBL document CHEMBL1671864, “First assessment in humans of the safety, tolerability, pharmacokinetics, and ex vivo pharmacodynamic antimalarial activity of the new artemisinin derivative artemisone” (Antimicrob Agents Chemother, 2008)
Converted amounts (≈) assume the structure as drawn.

Tests used:
[1] = Cmax in healthy human plasma at 80 mg, po administered as four 20 mg immediate release tablets daily for 3 days during 10 hrs overnight fasting state measured after 1 day; assay type: ADME, organism-based; set-up: dose 80 mg, route oral
In short: (§1)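 Healthy Caucasian males took tablets once daily for 3 days with 240 ml water after a 10-h fast. Heparinised blood was drawn predose and at 0.25–14 h after the first and last doses. Plasma parent drug and metabolites M1–M3 were measured by LC/MS-MS (MRM, deuterated internal standard). Noncompartmental analysis gave Cmax observed, t1/2 = 0.693/kel and MRT = AUMC/AUC. Values are geometric means.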

[2] = Tmax in healthy human plasma at 40 mg, po administered as single ascending doses as solution during 10 hrs overnight fasting state; assay type: ADME, organism-based
In short: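 Healthy Caucasian male volunteers, randomized within each dose group against placebo, given a single oral solution with 240 ml water after a 10-h overnight fast. Plasma sampled predose and at 0.25–14 h, quantified by LC/MS-MS (MRM, deuterated internal standard). Tmax read directly from individual noncompartmental concentration–time data.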

[3] = Cmax in healthy human plasma at 80 mg, po administered as single immediate release tablets during 10 hrs overnight fasting state; assay type: ADME, organism-based; set-up: dose 80 mg, route oral
In short: (§2)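 Healthy Caucasian male volunteers, single oral dose with 240 ml water after a 10-h overnight fast. Heparinised venous blood was drawn predose and at 0.25–14 h. Plasma was stored frozen. Parent drug and metabolites M1–M3 were measured by LC/MS-MS (MRM, deuterated internal standard). Noncompartmental analysis gave Cmax observed, t1/2 = 0.693/kel (terminal regression) and MRT = AUMC/AUC. Values are geometric means.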

[4] = Half life in healthy human plasma at 20 mg, po administered as single ascending doses as solution during 10 hrs overnight fasting state; assay type: ADME, organism-based; in short: as §2
[5] = Apparent volume of distribution with respect to the bioavailability in healthy human at 40 mg, po administered as two 20 mg immediate release tablets daily for 3 days during 10 hrs overnight fasting state measured after 1 day; assay type: ADME, organism-based; settings: in vivo, read-out: Vc/F
In short: (§3)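 Healthy Caucasian males took 40 mg (2×20-mg IR tablets) or 80 mg (4 tablets) orally daily for 3 days after a 10-h fast. Plasma parent drug was measured by LC/MS-MS from predose to 14 h after the first and third doses. Noncompartmental analysis: AUC by log-linear trapezoid extrapolated via kel, CL/F = dose/AUC, V/F = CL/F÷kel, geometric means.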

Plasmodium falciparum = test: Antimalarial activity against Plasmodium falciparum TM90-C2A in human plasma assessed as inhibition of hypoxanthine uptake by intraerythrocytic malaria parasites by hypoxanthine incorporation assay; assay type: functional, organism-based
In short: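 K1 or TM90-C2A parasites were sorbitol-synchronized and cultured in RPMI 1640. Drug was diluted in drug-free human serum (0.04–40 ng/ml) or subject plasma was diluted twofold (8–8,192). Parasites were added at 2% hematocrit, 1% parasitemia (>95% rings), and [3H]hypoxanthine uptake was measured over 48 h. IC50 or ID50 came from concentration or dilution-response curves. Equivalent concentration = ID50 × IC50.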

[6] = Mean residence time in healthy human at 40 mg, po administered as single ascending doses as solution during 10 hrs overnight fasting state; assay type: ADME, organism-based; settings: in vivo; in short: as §2
[7] = Cmax in healthy human plasma at 20 mg, po administered as single ascending doses as solution during 10 hrs overnight fasting state; assay type: ADME, organism-based; set-up: dose 20 mg, route oral; in short: as §2
[8] = Cmax in healthy human plasma at 80 mg, po administered as four 20 mg immediate release tablets daily for 3 days during 10 hrs overnight fasting state measured after 3 day; assay type: ADME, organism-based; set-up: dose 80 mg, route oral; in short: as §1
[9] = Tmax in healthy human plasma at 80 mg, po administered as four 20 mg immediate release tablets daily for 3 days during 10 hrs overnight fasting state measured after 1 day; assay type: ADME, organism-based
In short: (§4)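 Healthy Caucasian men (8 active, 4 placebo per dose) dosed with tablets daily for 3 days after 10-h fast. Lithium-heparin plasma sampled predose and 0.25–14 h after day-1 and day-3 doses, stored frozen. Parent and M1–M3 quantified by LC/MS-MS in positive-ion MRM. Tmax taken directly from observed individual data.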

[10] = Apparent volume of distribution with respect to the bioavailability in healthy human at 80 mg, po administered as four 20 mg immediate release tablets daily for 3 days during 10 hrs overnight fasting state measured after 3 day; assay type: ADME, organism-based; settings: in vivo, read-out: Vc/F; in short: as §3
[11] = Apparent volume of distribution with respect to the bioavailability in healthy human at 40 mg, po administered as single ascending doses as solution during 10 hrs overnight fasting state; assay type: ADME, organism-based; settings: in vivo, read-out: Vc/F
In short: (§5)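 Single ascending oral doses in healthy Caucasian men, given fasted (10-h overnight) with 240 ml water: 10, 20, 30 or 40 mg as oral solution, or 80 mg as IR tablets. Parent plasma levels by LC/MS-MS over 0.25–14 h. Noncompartmental analysis: kel by terminal-phase least-squares regression, AUC extrapolated to infinity, CL/F = dose/AUC, V/F = CL/F÷kel.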

[12] = Tmax in healthy human plasma at 40 mg, po administered as two 20 mg immediate release tablets daily for 3 days during 10 hrs overnight fasting state measured after 3 day; assay type: ADME, organism-based; in short: as §4
Homo sapiens [13] = test: Toxicity in healthy human assessed as occurrence of adverse event at 40 mg, po administered daily for 3 days as two 20-mg immediate-release tablets during 10 hrs overnight fasting state; assay type: organism-based; settings: in vivo
In short: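 3-day daily oral tablet dosing in healthy Caucasian men (8 active, 4 placebo per dose). Adverse events were collected by open questioning and spontaneous report. Severity was graded mild (daily activities unaffected), moderate (some interference) or severe (activities not completed).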

Plasma = test: Ratio of Cmax in healthy human plasma at 80 mg, po administered as four 20 mg immediate release tablets daily for 3 days during 10 hrs overnight fasting state measured after 1 day to Cmax in healthy human plasma at 80 mg, po administered as four 20 mg immediate release tablets daily for 3 days during 10 hrs overnight fasting state measured after 3 day; assay type: ADME, organism-based; settings: in vivo
In short: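 Healthy Caucasian men took tablets daily for 3 days with 240 ml water after 10-h fast. Plasma sampled 0.25–14 h after first and last doses, artemisone measured by LC/MS-MS. Accumulation ratio is Cmax or AUC0-∞ after last dose divided by that after first dose. Noncompartmental analysis, geometric means with 95% CI.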

Homo sapiens [14] = test: Toxicity in healthy human assessed as occurrence of clinically relevant changes in vital signs at 40 mg, po administered daily for 3 days as two 20-mg immediate-release tablets during 10 hrs overnight fasting state; assay type: organism-based; settings: in vivo
In short: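 Healthy Caucasian men received single ascending doses (10–40 mg solution, 80 mg tablets) or 3-day daily tablet courses, all fasting, with randomized placebo controls. Supine blood pressure, heart rate and resting 12-lead ECG were recorded before and after dosing.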

[15] = AUC in healthy human plasma at 80 mg, po administered as single immediate release tablets during 10 hrs overnight fasting state; assay type: ADME, organism-based; set-up: dose 80 mg, time < 10 hr, route oral; in short: as §5
[16] = AUC in healthy human plasma at 40 mg, po administered as single ascending doses as solution during 10 hrs overnight fasting state; assay type: ADME, organism-based; set-up: time < 10 hr, dose 40 mg, route oral; in short: as §5
[17] = Apparent oral clearance in healthy human at 80 mg, po administered as four 20 mg immediate release tablets daily for 3 days during 10 hrs overnight fasting state measured after 1 day; assay type: ADME, organism-based; settings: in vivo; in short: as §3
[18] = Cmax in healthy human plasma at 40 mg, po administered as two 20 mg immediate release tablets daily for 3 days during 10 hrs overnight fasting state measured after 3 day; assay type: ADME, organism-based; set-up: dose 40 mg, route oral; in short: as §1
[19] = Tmax in healthy human plasma at 80 mg, po administered as four 20 mg immediate release tablets daily for 3 days during 10 hrs overnight fasting state measured after 3 day; assay type: ADME, organism-based; in short: as §4
[20] = Apparent volume of distribution with respect to the bioavailability in healthy human at 30 mg, po administered as single ascending doses as solution during 10 hrs overnight fasting state; assay type: ADME, organism-based; settings: in vivo, read-out: Vc/F; in short: as §5

C[C@H]1[C@H](N2CCS(=O)(=O)CC2)O[C@@H]2O[C@@]3(C)CC[C@H]4[C@H](C)CC[C@@H]1[C@@]24OO3 [ARTEMIFONE]
Cmax [1]: 155 ng/mL | Tmax [2]: 37.5 min | Cmax [3]: 140 ng/mL | half-life [4]: 209 min | Vd/F [5]: 12.8 L/kg | IC50 (Plasmodium falciparum): 0.64 ng/mL (≈ 1.59 nM) | MRT [6]: 2.39 h | Cmax [7]: 57.3 ng/mL | Cmax [8]: 130 ng/mL | Tmax [9]: 1.5 h | Vd/F [10]: 13.7 L/kg | Vd/F [11]: 22.2 L/kg | Tmax [12]: 1.13 h | Activity (Homo sapiens [13]): Non-toxic | Ratio (Plasma): 84% | Activity (Homo sapiens [14]): Non-toxic | AUC at 10 h [15]: 282 ng·h/mL | AUC at 10 h [16]: 118 ng·h/mL | CL/F [17]: 3880 mL/min | Cmax [18]: 95 ng/mL | Tmax [19]: 1.5 h | Vd/F [20]: 26.6 L/kg
